# Screening data deposited in PubChem by The Scripps Research Institute Molecular Screening Center.
# NPY-Y1 PAM-ag = potentiates or activates human NPY-Y1 receptor; P25929; NPY-Y1 expressing cells, potentiator/agonist activation; activation, % at 3.6 µM; 0.37% of 220,000 active; AID 1304; in the data active means activation above about 33%, passing the limit was not always enough;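 further: cells stimulated with NPY at EC10 then isoproterenol at EC100; 0% = low agonist plus stimulus and 100% = saturating agonist plus stimulus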
# NPY-Y2 antag = blocks the human neuropeptide Y Y2 receptor | inhibition, % at 2.7 µM | NPY-Y2 expressing cells, antagonist mode | AID 793 | 0.99% of 140,000 active | P49146; in the data active means inhibition above about 17%;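 further: 0% = vehicle with agonist challenge and 100% = reference antagonist with challenge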
# Target sequence (P49146 whole entry, looked up): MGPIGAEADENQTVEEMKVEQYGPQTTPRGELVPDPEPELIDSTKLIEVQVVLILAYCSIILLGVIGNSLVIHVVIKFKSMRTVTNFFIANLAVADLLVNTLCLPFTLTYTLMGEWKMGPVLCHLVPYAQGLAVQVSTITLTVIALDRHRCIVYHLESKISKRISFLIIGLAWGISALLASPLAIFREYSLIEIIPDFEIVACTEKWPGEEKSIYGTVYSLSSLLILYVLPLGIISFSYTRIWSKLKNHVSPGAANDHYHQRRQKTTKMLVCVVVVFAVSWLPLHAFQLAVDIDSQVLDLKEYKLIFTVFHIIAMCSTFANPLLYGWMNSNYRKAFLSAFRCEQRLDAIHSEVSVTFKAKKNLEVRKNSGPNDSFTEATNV
# NPY Y1 blocker = antagonists of human neuropeptide Y receptor Y1. inhibition, % at 3.6 µM. HEK293-CNG Y1 cells, membrane potential fluorescence; NPY at EC95, then isoproterenol. P25929. 1% of 200,000 active;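 active means inhibition above the campaign mean inhibition of all tested compounds plus 3 SD, cut at about 20% in these data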;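 further: 0% = DMSO wells given NPY plus isoproterenol and 100% = isoproterenol alone without NPY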
#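 material = HEK293 cells with Y1 receptor plus CNG channel | also added = NPY 25 nM then isoproterenol 1 µM plus Ro 20-1724 25 µM | schedule = dye 3 h, compound 60 min room temperature, stimulation 45 min | measured by = membrane potential fluorescence | benchmarks = high control isoproterenol alone, low control NPY with isoproterenol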
# NPY-Y2 PAM-ag = potentiators or agonists of human neuropeptide Y receptor Y2; P49146; cells expressing NPY-Y2, potentiator/agonist read-out; activation, % at 3.6 µM; 0.45% of 220,000 active; AID 1359; in the data active means activation above about 27%;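 further: cells stimulated with NPY near EC25 plus isoproterenol at EC100; 0% = vehicle plus submaximal agonist and 100% = vehicle plus saturating agonist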
# NPY-Y1 antag ct = counter-screen for NPY-Y2 antagonists: human NPY-Y1 antagonism; shares compounds with NPY-Y2 antag; cell-based NPY-Y1 antagonism counterscreen; inhibition, % at 3.6 µM; 19% of 710 active; AID 1256; in the data active means inhibition above about 20%;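 further: cells challenged with NPY then isoproterenol with cAMP sensed through a CNG channel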
# NPY2 antag conf = human NPY-Y2 antagonism, confirmation; 32% of 710 active; AID 1257; inhibition, % at 2.8 µM; HEK293 NPY-Y2 CNG channel, membrane potential fluorescence; shares compounds with NPY-Y2 antag;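 active means mean inhibition of triplicate wells above the hit cutoff set in the primary screen, cut at about 17% in these data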;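 further: 0% = DMSO with NPY challenge and 100% = BIIE0246 high control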
# Numbers without * were called inactive; nt = not tested or not shown. Rows were chosen to be rich in hits. Some 1.9% of all compounds tested hit in one or more screens of this group.
SMILES,NPY-Y1 PAM-ag,NPY-Y2 antag,NPY Y1 blocker,NPY-Y2 PAM-ag,NPY-Y1 antag ct,NPY2 antag conf
O=C(CCCO)CCCCCCCCC[C@H]1N[C@H](CO)[C@@H](O)[C@@H]1O,3.1,-0.1,0.1,1.9,nt,nt
Cn1cccc1CC(=O)NNC(=S)NC(=O)c1ccc(F)cc1,27.0,nt,nt,1.0,nt,nt
CC(=O)Nc1ccc(NCN2C(=O)[C@@H]3[C@H]4CC[C@H](C4)[C@@H]3C2=O)cc1,17.9,0.1,-0.7,16.1,nt,nt
C=CCn1c(SC2CCOC2=O)nc2scc(C3CC3)c2c1=O (centres undefined),-5.1,45.3*,12.3,-22.4,29.8*,81.0*
CC(C)OC(=O)c1ccc(NC(=O)Cn2c(-c3nonc3N)nc3ccccc32)cc1,-43.8,17.9*,19.8,-15.4,10.8,12.5
CC(COc1cccc2ccccc12)CN1CCN(C)CC1 (centres undefined),-0.8,17.4*,0.2,1.4,7.2,7.2
C=CCn1c(SCC(=O)N2CCCCC2)nnc1-c1ccncc1,-6.9,nt,4.8,-1.3,nt,nt
N=c1c(C(=O)NCc2ccccc2)cc2c(=O)n3ccccc3nc2n1Cc1ccco1,5.3,22.7*,9.6,6.0,6.3,4.9
O=C(c1ccc(F)cc1)N1CCCCC(Sc2nnnn2-c2ccccc2)C1=O (centres undefined),-37.4,4.5,2.4,0.6,nt,nt
Clc1ccc(CSc2nnc(-c3ccc4c(c3)OCO4)o2)cc1,-20.6,22.4*,8.9,3.2,26.9*,29.7*
Cc1ccc(C(c2nnnn2CCc2ccccc2)N2CCC(C)CC2)cc1 (centres undefined),-6.5,10.0,1.6,8.8,nt,nt
COc1ccc([N+](=O)[O-])cc1NC(=O)C(C)Sc1nc(-c2ccccc2)cs1 (centres undefined),4.6,6.0,-1.0,6.6,nt,nt
C/C(=N/N=C1\SCC(=O)N1c1ccccc1)c1ccc(C)cc1,5.0,nt,nt,-15.2,nt,nt
O=C(O)c1cccc(S(=O)(=O)N2CCN(C(c3ccccc3)c3ccccc3)CC2)c1,8.6,nt,6.0,6.2,nt,nt
O=C1/C(=C/c2cccs2)Cc2ccccc21,13.1,5.5,-0.6,8.9,nt,nt
CN(C)S(=O)(=O)c1ccc(N2CCCC2)c(C(=O)NC(c2ccccc2)c2ccccc2)c1,7.6,22.6*,12.6,-15.1,16.1,9.5
COc1ccc(S(=O)(=O)N2CCC(CN3C(=O)c4cccc5cccc(c45)C3=O)CC2)cc1,-47.7,23.2*,6.2,-5.2,7.7,15.0
CC12CCC(C/C1=N\N=C1\NC(=O)/C(=C\c3ccc(Cl)cc3)S1)C2(C)C (centres undefined),-0.4,37.4*,3.7,6.3,44.3*,54.6*
O=C(COc1cccnc1[N+](=O)[O-])Nc1cc(S(=O)(=O)N2CCCCC2)ccc1Cl,21.9,nt,nt,5.0,nt,nt
Cc1nn(C(C)(C)C)c(OC(=O)c2ccco2)c1Sc1ccccc1,-0.2,6.3,3.1,11.6,nt,nt
Cc1ccc(NC(=O)CSc2nc3ccccc3c(=O)n2CCCC(=O)N2CCCC2)cc1,15.8,1.0,-6.4,9.1,nt,nt
CCOC(=O)NC(=O)CSc1nnnn1-c1ccc(Cl)cc1,15.2,1.1,6.1,5.2,nt,nt
O=C(Cn1c(N2CCN(c3ccccc3)CC2)nc2ccccc21)c1ccccc1,3.7,17.5*,-4.4,2.4,-3.7,-5.2
N=c1n(Cc2ccccc2)c2ccccc2n1Cc1ccccc1,-1.3,23.1*,16.6,29.8,13.4,12.8
Cc1cc(C)cc(NC(=O)C2CCCN2/C=C/C(=O)C(F)(F)F)c1 (centres undefined),0.1,2.9,2.8,1.4,nt,nt
SMILES,NPY-Y1 PAM-ag,NPY-Y2 antag,NPY Y1 blocker,NPY-Y2 PAM-ag,NPY-Y1 antag ct,NPY2 antag conf
COc1ccccc1OCc1nc(C#N)c(N2CC(C)CC(C)C2)o1 (centres undefined),-36.6,17.9*,15.4,-3.2,9.5,6.2
Cc1onc(-c2ccccc2)c1C(=O)NNC(=S)NC(=O)c1ccc2c(c1)OCO2,-7.3,nt,nt,-12.1,nt,nt
COc1cccc(C(c2nnnn2Cc2ccccc2)N2CCN(C3CCCC3)CC2)c1OC (centres undefined),-33.6,18.4*,0.5,-12.2,6.5,6.4
C/C(=C\C(=O)c1ccncc1)Nc1ccccc1O,7.8,17.8*,1.5,11.5,1.2,7.5
O=C(OCc1nnc(-c2ccccc2)o1)c1ccc2c(c1)OCO2,-20.8,19.6*,10.8,-33.0,18.0,15.6
CCC(C)(C)n1nnnc1C(c1ccccc1)N1CCN(C2CCCC2)CC1 (centres undefined),-19.3,19.8*,8.2,8.1,5.2,11.7
CCn1c(/C=C/Nc2ccccc2)[n+](CC)c2cc(Cl)c(Cl)cc21,0.0,34.6*,7.7,4.4,13.3,14.8
Cc1ccc(N(C)S(=O)(=O)c2cccc(C(=O)Nc3nc4ccccc4[nH]3)c2)cc1,-1.8,23.0*,10.1,-17.4,42.4*,20.1*
Nc1c2c(nc3sc4c(c13)CCCC4)CCCCCC2,-10.0,18.6*,7.5,-0.3,14.0,17.8*
COC(=O)C1CCN(C(=O)c2cc3c(=O)n4cccc(C)c4nc3n2Cc2ccccc2)CC1,5.8,nt,nt,-17.3,nt,nt
CCOC(=O)Cn1nc(-c2ccccc2)nc1-c1ccccc1,3.2,-2.4,12.3,3.5,nt,nt
CCC(c1nnnn1Cc1ccc2c(c1)OCO2)N1CCN(c2ccccc2)CC1 (centres undefined),-24.0,17.5*,19.9,-40.6,13.1,7.9
COC(=O)c1ccc(COC(=O)c2ccc(N(C)C)cc2)cc1,-46.3,20.4*,7.9,-4.9,4.0,10.0
CS(=O)(=O)N1CCC(Oc2ccccc2C(=O)NC(C2CC2)C2CC2)CC1,-3.1,nt,11.0,2.4,nt,nt
COc1cccc(-c2cc(C(=O)N3CCCc4ccccc43)no2)c1,-25.4,19.4*,17.1,0.5,17.1,9.3
CCOc1ccc2nc(NS(=O)(=O)c3ccc(NC(C)=O)cc3)sc2c1,-0.2,0.7,0.0,4.7,nt,nt
COc1ccc2sc(N3C(=O)CC(Cc4cccc(C)c4)C3=O)nc2c1 (centres undefined),-25.3,27.2*,10.6,-26.6,11.8,8.5
CC(C)CNC(=O)c1ccc(Cl)c(N)c1,3.6,-2.3,6.2,-2.9,nt,nt
CCOC(=O)c1ccccc1NC(=O)Cn1c(-c2nonc2N)nc2ccccc21,-20.0,35.4*,17.7,-24.1,22.6*,29.9*
Cc1ccc(C(=O)CSc2nnc(COc3cc(C)cc(C)c3)o2)cc1,-5.5,21.2*,6.8,0.7,13.4,20.5*
CCC(C)N(C(=O)COC(=O)/C=C/c1ccc(O)c(OC)c1)C1CCS(=O)(=O)C1 (centres undefined),9.0,18.3*,4.0,-1.3,0.7,0.4
COc1cccc(OCC(O)CN2CCN(c3ccccc3)CC2)c1 (centres undefined),18.4,nt,nt,-16.6,nt,nt
O=c1c2c3c(sc2nc2n1CCCCC2)CCCCC3,5.0,-0.5,-3.5,4.5,nt,nt
